pIC50, pKi: −log10 of the molar value. In brackets after ≈: the same amount, converted by molar mass.
Tests used:
[1] = Inhibition of Escherichia coli LpxC C63A mutant assessed as inhibition constant incubated for 30 mins by microplate reader analysis
Procedure, shortened: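 Purified E. coli LpxC C63A (15 nM final), expressed in E. coli BL21(DE3), with 25 μM UDP-3-O-[(R)-3-hydroxymyristoyl]-N-acetylglucosamine. Buffer was 40 mM MES pH 6.0, 80 μM DTT, 0.02% Brij 35 and 2% DMSO, with inhibitor at 20 nM–20 μM, for 30 min at 37 °C. The reaction was stopped with NaOH, neutralised with acetic acid, and product was derivatised with o-phthaldialdehyde/2-mercaptoethanol (ex 340, em 460 nm). Runs were done at least three times.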

[2] = molecular target: Elastase (Pseudomonas aeruginosa (strain ATCC 15692 / PAO1 / 1C / PRS 101 / LMG12228)) (UniProt P14756); test: Inhibition of Pseudomonas aeruginosa PA14 LasB at 20 uM by FRET assay relative to control
Elastase (Pseudomonas aeruginosa (strain ATCC 15692 / PAO1 / 1C / PRS 101 / LMG12228)), sequence (P14756 198-498 limits assumed): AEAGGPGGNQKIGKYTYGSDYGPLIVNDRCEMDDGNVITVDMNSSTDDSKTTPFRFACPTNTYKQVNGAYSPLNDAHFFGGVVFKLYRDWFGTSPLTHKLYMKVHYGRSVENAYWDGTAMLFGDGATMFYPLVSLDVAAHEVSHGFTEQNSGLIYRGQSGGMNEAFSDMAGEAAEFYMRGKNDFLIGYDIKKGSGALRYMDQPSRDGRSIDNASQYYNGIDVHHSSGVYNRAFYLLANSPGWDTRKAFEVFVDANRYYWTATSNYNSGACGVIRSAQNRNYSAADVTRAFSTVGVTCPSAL

Escherichia coli [3] = test: Antibacterial activity against Escherichia coli BL21(DE3) assessed as inhibition of visible bacterial growth incubated for 20 hrs by microdilution method; format: functional
Procedure, shortened: (§1)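 Broth microdilution in LB. Overnight cultures (37 °C, 200 rpm) were diluted 1:1000 and mixed with 2-fold compound dilutions in DMSO, giving 5 × 10⁵ cfu mL⁻¹, 5% DMSO and final compound concentrations of 64–0.016 μg mL⁻¹. Plates were incubated 20 h at 37 °C. MIC was the lowest concentration preventing visible growth, from at least three runs on separate days.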

Escherichia coli [4] = test: Antibacterial activity against Escherichia coli D22 assessed as inhibition of visible bacterial growth incubated for 20 hrs by microdilution method; format: functional; procedure, shortened: as §1
Escherichia coli [5] = test: Antibacterial activity against Escherichia coli D22 assessed as diameter of inhibition zone incubated for 20 hrs by disc diffusion assay; format: functional
Procedure, shortened: (§2)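 E. coli BL21(DE3) and the defective strain D22 were grown overnight in LB at 37 °C and 200 rpm, and 150 μL was spread on LB agar. Each compound (0.15 μmol in 10 or 15 μL DMSO) was spotted on 6 mm filter paper discs, with DMSO as negative and CHIR-090 as positive control. Plates were incubated overnight at 37 °C and the growth-inhibition zone diameter was measured.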

Elastase = Elastase (Pseudomonas aeruginosa (strain ATCC 15692 / PAO1 / 1C / PRS 101 / LMG12228), UniProt P14756); test: Inhibition of Pseudomonas aeruginosa PA14 LasB by FRET assay
Elastase, sequence (P14756 whole entry, the tested form may be a part): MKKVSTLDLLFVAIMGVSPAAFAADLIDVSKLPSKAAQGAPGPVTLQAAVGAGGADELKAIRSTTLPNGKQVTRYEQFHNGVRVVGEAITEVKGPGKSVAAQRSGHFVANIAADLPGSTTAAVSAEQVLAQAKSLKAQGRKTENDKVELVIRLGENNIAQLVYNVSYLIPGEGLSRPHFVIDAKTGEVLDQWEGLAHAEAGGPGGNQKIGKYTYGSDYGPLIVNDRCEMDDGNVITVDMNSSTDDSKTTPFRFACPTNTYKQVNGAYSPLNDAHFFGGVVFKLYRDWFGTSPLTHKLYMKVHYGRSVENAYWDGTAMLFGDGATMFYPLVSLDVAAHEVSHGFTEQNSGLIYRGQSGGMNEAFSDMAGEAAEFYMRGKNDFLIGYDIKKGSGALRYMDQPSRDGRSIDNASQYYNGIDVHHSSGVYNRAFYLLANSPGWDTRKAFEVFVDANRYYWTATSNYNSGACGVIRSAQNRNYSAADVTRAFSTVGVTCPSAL

Escherichia coli [6] = test: Antibacterial activity against Escherichia coli BL21(DE3) assessed as Diameter of inhibition zone incubated for 20 hrs by disc diffusion assay; format: functional; procedure, shortened: as §2
[7] = Plasma protein binding in human; format: ADME, cell-free
[8] = Metabolic stability in CD-1 mouse microsome; format: ADME; details: microsomes
Homo sapiens = organism: Homo sapiens; test: Inhibition of TACE (unknown origin) at 100 uM relative to control
[9] = Metabolic stability in CD-1 mouse liver S9 fraction assessed as half life in presence of NADPH by HPLC-MS/MS analysis; format: ADME, subcellular
Procedure, shortened: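 Compound at 1 μM was incubated at 37 °C for 120 min with pooled mouse liver S9 (1 mg/mL), 2 mM NADPH, 1 mM UDPGA, 10 mM MgCl₂, 5 mM GSH and 0.1 mM PAPS. Aliquots taken at set times were quenched with 2 volumes of cold acetonitrile containing diphenhydramine internal standard and centrifuged. Remaining compound was quantified by HPLC–MS/MS to derive half-life, with testosterone, verapamil and ketoconazole as activity controls.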

[10] = molecular target: T1, UDP-3-O-acyl-N-acetylglucosamine deacetylase (Pseudomonas aeruginosa, UniProt B5ATN6); test: Inhibition of Pseudomonas aeruginosa LpxC
T1 sequence (B5ATN6 whole entry): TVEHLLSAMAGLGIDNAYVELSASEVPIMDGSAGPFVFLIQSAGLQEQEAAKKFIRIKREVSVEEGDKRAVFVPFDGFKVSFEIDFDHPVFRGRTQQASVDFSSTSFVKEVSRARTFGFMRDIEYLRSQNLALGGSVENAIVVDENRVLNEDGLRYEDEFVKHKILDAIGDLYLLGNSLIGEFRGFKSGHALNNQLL
Procedure, shortened: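 Buffer was 50 mM potassium phosphate pH 7.5, 80 μM DTT, 0.02% Brij 35 and 2% DMSO, with inhibitor at 5 nM–5 μM, for 30 min at 37 °C. The reaction was stopped with HCl. Substrate and product were quantified by LC–MS/MS MRM peak areas relative to the uninhibited reaction, in at least two runs.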

| inhibition [2] [%] | SMILES | pKi [1] | diameter of the inhibition zone (DIZ) (Escherichia coli [6]) | further results |
| --- | --- | --- | --- | --- |
| < 10 | O=C(NC[C@H](OCc1ccc(C#Cc2ccc(CN3CCOCC3)cc2)cc1)C(=O)NO)c1cc(-c2ccccc2)[nH]n1 | 7.07 |  |  |
|  | O=C(NC[C@H](OCc1ccc(C#Cc2ccc(CN3CCOCC3)cc2)cc1)C(=O)NO)c1ccccc1 |  |  | MIC (Escherichia coli [3]): > 16 µg/mL |
|  | O=C(NC[C@@H](OCc1ccc(C#Cc2ccc(CN3CCOCC3)cc2)cc1)C(=O)NO)c1ccc(Oc2ccccc2)cc1 | < 5.60 |  |  |
|  | O=C(NC[C@@H](OCc1ccc(C#Cc2ccc(CN3CCOCC3)cc2)cc1)C(=O)NO)c1cccc(-c2ccccc2)c1 | < 5.60 |  |  |
|  | O=C(NC[C@@H](OCc1ccc(C#Cc2ccc(CN3CCOCC3)cc2)cc1)C(=O)NO)c1ccc2[nH]ccc2c1 | 5.94 |  |  |
| < 10 | O=C(NC[C@H](OCc1ccc(C#Cc2ccc(CN3CCOCC3)cc2)cc1)C(=O)NO)c1cc2ccccc2[nH]1 | 7.06 |  |  |
|  | O=C(NO)[C@H](CO)OCc1ccc(C#Cc2ccc(CN3CCOCC3)cc2)cc1 | 6.39 | 15.7 mm | MIC (Escherichia coli [4]): 1 µg/mL (≈ 2.44 µM); diameter of the inhibition zone (DIZ) (Escherichia coli [5]): 25.8 mm; MIC (Escherichia coli [3]): 32 µg/mL (≈ 78 µM) |
|  | O=C(NC[C@H](OCc1ccc(C#Cc2ccc(CN3CCOCC3)cc2)cc1)C(=O)NO)c1ccc2ccccc2n1 | 6.42 |  |  |
|  | O=C(NC[C@H](OCc1ccc(C#Cc2ccc(CN3CCOCC3)cc2)cc1)C(=O)NO)c1c[nH]c2ccccc12 | 7.97 |  | fraction unbound [7]: < 0.03; Stability [8]: Stable; inhibition (Homo sapiens): < 10% |
|  | O=C(NC[C@@H](OCc1ccc(C#Cc2ccc(CN3CCOCC3)cc2)cc1)C(=O)NO)c1ccc(-c2ccccc2)cc1 | < 5.60 |  |  |
|  | O=C(NO)[C@@H](CO)OCc1ccc(C#Cc2ccc(CN3CCOCC3)cc2)cc1 | 6.62 | 12.3 mm | MIC (Escherichia coli [4]): 2 µg/mL (≈ 4.87 µM); diameter of the inhibition zone (DIZ) (Escherichia coli [5]): 22 mm; MIC (Escherichia coli [3]): 64 µg/mL (≈ 156 µM) |
|  | O=C(NO)[C@H](COCc1ccccc1)OCc1ccc(C#Cc2ccc(CN3CCOCC3)cc2)cc1 |  | <=6 mm |  |
| < 10 | Cc1noc(C)c1C(=O)NC[C@@H](OCc1ccc(C#Cc2ccc(CN3CCOCC3)cc2)cc1)C(=O)NO | < 5.60 |  |  |
|  | Cc1noc(C)c1C(=O)NC[C@H](OCc1ccc(C#Cc2ccc(CN3CCOCC3)cc2)cc1)C(=O)NO | 6.90 |  |  |
| < 10 | Cc1noc(C)c1COC[C@H](O)[C@H](OCc1ccc(C#Cc2ccc(CN3CCOCC3)cc2)cc1)C(=O)NO |  |  |  |
|  | O=C(NC[C@@H](OCc1ccc(C#Cc2ccc(CN3CCOCC3)cc2)cc1)C(=O)NO)c1ccccc1 |  |  | MIC (Escherichia coli [3]): > 16 µg/mL |
| < 10 | O=C(NC[C@H](OCc1ccc(C#Cc2ccc(CN3CCOCC3)cc2)cc1)C(=O)NO)c1ccc2[nH]ccc2c1 | 8.02 |  | Stability [8]: Stable |

| inhibition [2] [%] | SMILES | pKi [1] | diameter of the inhibition zone (DIZ) (Escherichia coli [6]) | further results |
| --- | --- | --- | --- | --- |
|  | O=C(NC[C@@H](OCc1ccc(C#Cc2ccc(CN3CCOCC3)cc2)cc1)C(=O)NO)c1cc2ccccc2[nH]1 | < 5.60 |  |  |
|  | O=C(NC[C@@H](OCc1ccc(C#Cc2ccc(CN3CCOCC3)cc2)cc1)C(=O)NO)c1cc(-c2ccccc2)[nH]n1 | < 5.60 | <=6 mm |  |
| < 10 | O=C(NC[C@H](OCc1ccc(C#Cc2ccc(CN3CCOCC3)cc2)cc1)C(=O)NO)c1ccc(Oc2ccccc2)cc1 | 6.49 |  |  |
| < 10 | O=C(NO)[C@H](OCc1ccc(C#Cc2ccc(CN3CCOCC3)cc2)cc1)[C@H](O)COCc1ccccc1 |  |  |  |
| < 10 | O=C(NC[C@H](OCc1ccc(C#Cc2ccc(CN3CCOCC3)cc2)cc1)C(=O)NO)c1cnc2ccccc2c1 | 6.93 |  |  |
|  | O=C(NO)[C@@H](CN(Cc1ccccc1)Cc1ccccc1)OCc1ccc(C#Cc2ccc(CN3CCOCC3)cc2)cc1 | < 5.60 | <=6 mm | diameter of the inhibition zone (DIZ) (Escherichia coli [5]): <=6 mm; MIC (Escherichia coli [3]): > 64 µg/mL |
|  | O=C(NO)[C@@H](COCc1ccccc1)OCc1ccc(C#Cc2ccc(CN3CCOCC3)cc2)cc1 |  | <=6 mm |  |
| < 10 | O=C(NO)[C@H](CN(Cc1ccccc1)Cc1ccccc1)OCc1ccc(C#Cc2ccc(CN3CCOCC3)cc2)cc1 | < 5.60 | <=6 mm | MIC (Escherichia coli [3]): 8 µg/mL (≈ 13.6 µM) |
|  | O=C(NC[C@H](OCc1ccc(C#Cc2ccc(CN3CCOCC3)cc2)cc1)C(=O)NO)c1cc[nH]n1 |  |  | t1/2 [9]: 64 min; Stability [8]: Stable |
|  | O=C(NC[C@@H](OCc1ccc(C#Cc2ccc(CN3CCOCC3)cc2)cc1)C(=O)NO)c1c[nH]c2ccccc12 | 5.80 |  |  |
| < 10 | O=C(NC[C@H](OCc1ccc(C#Cc2ccc(CN3CCOCC3)cc2)cc1)C(=O)NO)c1ccc(-c2ccccc2)cc1 | < 5.60 |  |  |
|  | O=C(COCc1ccc(C#Cc2ccc(CN3CCOCC3)cc2)cc1)NO | 5.82 | 16.5 mm | MIC (Escherichia coli [4]): 1 µg/mL (≈ 2.63 µM); diameter of the inhibition zone (DIZ) (Escherichia coli [5]): 20.3 mm; MIC (Escherichia coli [3]): 64 µg/mL (≈ 168 µM) |
| < 10 | O=C(NC[C@H](OCc1ccc(C#Cc2ccc(CN3CCOCC3)cc2)cc1)C(=O)NO)c1cccc(-c2ccccc2)c1 | 7.38 |  |  |
|  | CCc1ccc(-c2ccc(C(=O)N[C@H](C(=O)NO)[C@@H](C)NCc3ccccn3)cc2)cc1 |  |  | pIC50 [10]: 7.02 |
|  | O=C(NC[C@@H](OCc1ccc(C#Cc2ccc(CN3CCOCC3)cc2)cc1)C(=O)NO)c1cnc2ccccc2c1 | < 5.60 |  |  |
|  | O=C(NC[C@@H](OCc1ccc(C#Cc2ccc(CN3CCOCC3)cc2)cc1)C(=O)NO)c1ccc2ccccc2n1 | < 5.60 | <=6 mm |  |

| SMILES | inhibition [2] [%] | pKi [1] | diameter of the inhibition zone (DIZ) (Escherichia coli [6]) | further results |
| --- | --- | --- | --- | --- |
| O=C(NO)[C@@H](OCc1ccc(C#Cc2ccc(CN3CCOCC3)cc2)cc1)[C@@H](O)COCc1ccccc1 | 61 | 6.55 | 11.2 mm | MIC (Escherichia coli [4]): 0.13 µg/mL (≈ 0.245 µM); diameter of the inhibition zone (DIZ) (Escherichia coli [5]): 19.5 mm; MIC (Escherichia coli [3]): 4 µg/mL (≈ 7.54 µM); pIC50 (Elastase): 4.75 |
| O=C(NO)[C@@H](OCc1ccc(C#Cc2ccc(CN3CCOCC3)cc2)cc1)[C@H](O)COCc1ccccc1 | 64.9 |  |  | pIC50 (Elastase): 4.83 |
| O=C(NO)[C@H](OCc1ccc(C#Cc2ccc(CN3CCOCC3)cc2)cc1)[C@@H](O)COCc1ccccc1 | < 10 | 6.06 | 8.5 mm | MIC (Escherichia coli [4]): 4 µg/mL (≈ 7.54 µM); diameter of the inhibition zone (DIZ) (Escherichia coli [5]): 13.3 mm; MIC (Escherichia coli [3]): > 64 µg/mL |

— ChEMBL document CHEMBL6120954, “Development of Fragment-Based Inhibitors of the Bacterial Deacetylase LpxC with Low Nanomolar Activity” (J Med Chem, 2024)
